Shown are actives, neighbours in structure and some others; about 3.5% of the full set was active somewhere.
RGS4 inh = inhibitors of human RGS4. P49798. B-score at 10 µM. HEK293 M3R/RGS4 inducible, Fluo-4 calcium flux; active compounds read high; triggered by carbachol at its EC20. actives 0.45% (n = 310,000);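 active = B-score, a plate-corrected calcium signal, over three deviations above library mean, with baseline fluorescence within five deviations of library mean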;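 also: RGS4 expression induced by doxycycline in cells with stable M3 receptor; B-score is computed from the integrated fluorescence ratio over baseline after carbachol; higher B-score means a larger calcium signal and so more RGS4 inhibition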
Target sequence (P49798 whole entry, looked up): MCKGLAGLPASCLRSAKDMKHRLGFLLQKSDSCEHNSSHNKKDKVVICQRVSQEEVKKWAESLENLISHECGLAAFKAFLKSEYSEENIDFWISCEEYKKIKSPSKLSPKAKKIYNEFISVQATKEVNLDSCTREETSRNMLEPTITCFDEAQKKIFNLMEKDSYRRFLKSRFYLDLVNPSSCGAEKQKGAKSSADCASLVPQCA
MrgX1 antagonist = blocks BAM8-22 activation of human MrgX1 receptor. Q96LB2. MRGX1-HEK293 calcium flux, Fluo-4, BAM8-22 antagonism; active compounds read low. B-score at 10 µM. actives 1.3% (n = 310,000). AID 588676;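 active = calcium-response B-score plate-corrected more than 3 library SD below zero, starting fluorescence within 5 deviations, no agonist response on first addition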;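 also: peak minus trough fluorescence over baseline after final BAM8-22 challenge near maximal dose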
Target sequence (Q96LB2 whole entry, looked up): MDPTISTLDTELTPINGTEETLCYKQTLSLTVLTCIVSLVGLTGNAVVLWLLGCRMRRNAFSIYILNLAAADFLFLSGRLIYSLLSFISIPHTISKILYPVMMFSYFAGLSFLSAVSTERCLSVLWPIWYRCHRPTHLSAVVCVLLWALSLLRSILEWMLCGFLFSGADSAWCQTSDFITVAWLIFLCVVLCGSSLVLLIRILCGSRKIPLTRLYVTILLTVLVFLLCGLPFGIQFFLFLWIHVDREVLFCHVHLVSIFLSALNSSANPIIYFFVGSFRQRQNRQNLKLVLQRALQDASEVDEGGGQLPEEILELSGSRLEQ
RGS4 pot = RGS4 potentiation or activation. B-score at 10 µM. actives 0.92% (n = 310,000). HEK293 M3R/inducible RGS4, carbachol calcium flux Fluo4; active compounds read low;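 active = B-score of the integrated calcium signal more than 4 SD below the library mean, with starting fluorescence not abnormally high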;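 also: negative B-score means reduced calcium response which marks RGS4 activation or potentiation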
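Test system: HEK293 cells with stable M3R and inducible RGS4; also added: carbachol at ECmax as muscarinic agonist stimulus; schedule: dye loading 30 min 37 °C, buffer rest 30 min RT; technique: kinetic calcium fluorescence imaging with Fluo4-AM dye, 2 µM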
MrgX1 PAM = human MrgX1 positive allosteric modulation, primary screen. Q96LB2. MrgX1-HEK293, Fluo-4 calcium flux, FDSS; active compounds read high. B-score at 10 µM. actives 0.63% (n = 310,000). AID 588675;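 active = plate-corrected calcium response at least 3 library SD above typical, normal starting fluorescence, not activating the receptor alone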;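 also: compound read alongside a low EC10 to EC30 dose of BAM8-22 agonist; peak minus trough fluorescence over baseline measured at the second addition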
MrgX1 agonist = agonists of human MrgX1 receptor; Q96LB2; B-score at 10 µM; MrgX1-HEK293 cells, Fluo-4 calcium fluorescence, agonist mode; active compounds read high; actives 0.44% (n = 310,000);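 active = calcium response B-score plate-corrected fluorescence ratio at least 3 library SD, with starting fluorescence B-score inside 5 SD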
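Material: HEK293 cells stably expressing human MrgX1 receptor | Quantity: 15,000 cells per well | Times: Cells plated overnight, dye loaded 0.5 h 37 °C, 0.5 h room temperature | Measured by: Kinetic Fluo-4 NW fluorescence of intracellular calcium | Control set: Positive and negative controls per plate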
RGS4 block valid = validation of RGS4 inhibitors | calcium response, % at 10 µM | AID 492999 | shares compounds with RGS4 inh | HEK293 M3R/RGS4, carbachol calcium Fluo-4 fluorescence; carbachol added at its EC20; 0 = buffer wells, 100 = carbachol control | actives 65% (n = 1,700);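 active = duplicate-averaged calcium response above the buffer-only control mean plus 5 SD of those controls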;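 also: integrated fluorescence ratio F max minus min over baseline F0; higher response in RGS4-induced cells means RGS4 inhibition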
RGS4 uninduced = counter-screen for RGS4 inhibitors: effect in non-induced cells | shares compounds with RGS4 inh | HEK293 M3R non-induced, carbachol calcium Fluo-4; submaximal (EC20) carbachol stimulus; buffer wells 0%, carbachol control wells 100% | activity (percent), % at 10 µM | actives 20% (n = 1,900) | AID 493000; call rule not given here;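 also: RGS4 induction absent so cells express M3R without RGS4; higher means more calcium signal and flags a non-specific hit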
M3R basal Ca ctr = signal in non-induced cells without carbachol, RGS4 inhibitor counter-screen | shares compounds with RGS4 inh | HEK293 M3R/RGS4 non-induced, Fluo-4 calcium, no carbachol; normalised: buffer wells 0%, carbachol wells 100% | AID 493001 | calcium response (agonist-mode artifact), % at 10 µM | actives 22% (n = 1,900);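 active = duplicate-averaged calcium rise in uninduced cells above buffer wells' mean plus 5 SD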
Active calls of the source: *.

What do the screens show for `COc1cc(/C=C/C(=O)c2c(O)ccc3c(C)cc(=O)oc23)ccc1O`?
RGS4 inh: inactive; MrgX1 antagonist: inactive; RGS4 pot: inactive; MrgX1 PAM: 6.7*; MrgX1 agonist: inactive; RGS4 uninduced: inactive; M3R basal Ca ctr: inactive

How did COc1cccc(C(C)NC(=O)C2CCCC2)c1 (centres undefined) do in these assays?
RGS4 inh: inactive; MrgX1 antagonist: inactive; RGS4 pot: inactive; MrgX1 PAM: inactive; MrgX1 agonist: inactive

What do the screens show for `NNC(=O)c1nc[nH]c1C(=O)Nc1ccccn1`?
RGS4 inh: 14.7*; MrgX1 antagonist: inactive; RGS4 pot: inactive; MrgX1 PAM: inactive; MrgX1 agonist: inactive; RGS4 block valid: 5.0%*; RGS4 uninduced: inactive; M3R basal Ca ctr: inactive

What do the screens show for `O=C(CCSc1ccc(Cl)cc1)NC1CCCC1`?
RGS4 inh: inactive; MrgX1 antagonist: inactive; RGS4 pot: inactive; MrgX1 PAM: inactive; MrgX1 agonist: inactive

How did Cn1c(=O)c2c(-c3ccccc3)n(-n3cnnc3)cc2n(C)c1=O do in these assays?
RGS4 inh: 5.43*; MrgX1 antagonist: inactive; RGS4 pot: inactive; MrgX1 PAM: inactive; MrgX1 agonist: inactive; RGS4 block valid: 11.0%*; RGS4 uninduced: inactive; M3R basal Ca ctr: inactive

How did COc1ccc(OC)c(-c2nc3cc4ccccc4cc3nc2-c2ccccc2)c1 do in these assays?
RGS4 inh: 6.77*; MrgX1 antagonist: inactive; RGS4 pot: inactive; MrgX1 PAM: inactive; MrgX1 agonist: inactive; RGS4 block valid: 14.0%*; RGS4 uninduced: inactive; M3R basal Ca ctr: 93.5%*

How did Cc1nc2c(C(=O)NCCC3=CCCCC3)c[nH]n2c(=O)c1Cl do in these assays?
RGS4 inh: 16.9*; MrgX1 antagonist: inactive; RGS4 pot: inactive; MrgX1 PAM: inactive; MrgX1 agonist: inactive; RGS4 block valid: 51.5%*; RGS4 uninduced: 52.5%*; M3R basal Ca ctr: inactive

What do the screens show for `CCCOc1ccc2c(c1)C(=NN=C(N)N)c1cc(OCCC)ccc1-2`?
RGS4 inh: 4.73*; MrgX1 antagonist: inactive; RGS4 pot: inactive; MrgX1 PAM: inactive; MrgX1 agonist: inactive; RGS4 block valid: 8.0%*; RGS4 uninduced: inactive; M3R basal Ca ctr: inactive

How did CCOC(=O)[C@H]1[C@H]2COc3cc(OC)ccc3[C@@H]2N2C(=O)N(c3ccc(Cl)cc3)C(=O)[C@@]12C do in these assays?
RGS4 inh: inactive; MrgX1 antagonist: inactive; RGS4 pot: inactive; MrgX1 PAM: inactive; MrgX1 agonist: inactive; RGS4 block valid: inactive; RGS4 uninduced: inactive; M3R basal Ca ctr: inactive

Results for O=C1NC(=Nc2ccccc2Cl)S/C1=C\c1cccc([N+](=O)[O-])c1O ?
RGS4 inh: inactive; MrgX1 antagonist: inactive; RGS4 pot: inactive; MrgX1 PAM: inactive; MrgX1 agonist: inactive; RGS4 block valid: inactive; RGS4 uninduced: inactive; M3R basal Ca ctr: inactive

What do the screens show for `COC(=O)c1ccc(N2NC(=O)/C(=C/c3ccc(OC)c(OC)c3)C2=O)cc1`?
RGS4 inh: 6.18*; MrgX1 antagonist: inactive; RGS4 pot: inactive; MrgX1 PAM: inactive; MrgX1 agonist: inactive; RGS4 block valid: 19.5%*; RGS4 uninduced: 40.5%*; M3R basal Ca ctr: inactive

What do the screens show for `CCCCn1c(SCC(=O)NCc2ccccc2)nc2ccc(N3CCOCC3)cc2c1=O`?
RGS4 inh: inactive; MrgX1 antagonist: inactive; RGS4 pot: inactive; MrgX1 PAM: inactive; MrgX1 agonist: inactive; RGS4 block valid: inactive; RGS4 uninduced: inactive; M3R basal Ca ctr: inactive
